From ChEMBL document CHEMBL3352690, “Synthesis and evaluation of arylpiperazines derivatives of 3,5-dioxo-(2H,4H)-1,2,4-triazine as 5-HT1AR ligands” (Bioorg Med Chem Lett, 2014)

Assays:
[1] = target: T1, 5-hydroxytryptamine receptor 1A (Homo sapiens, UniProt P08908); experiment: Displacement of [3H]8-OH-DPAT from 5HT1AR (unknown origin) by competition binding assay
T1 sequence (P08908 whole entry): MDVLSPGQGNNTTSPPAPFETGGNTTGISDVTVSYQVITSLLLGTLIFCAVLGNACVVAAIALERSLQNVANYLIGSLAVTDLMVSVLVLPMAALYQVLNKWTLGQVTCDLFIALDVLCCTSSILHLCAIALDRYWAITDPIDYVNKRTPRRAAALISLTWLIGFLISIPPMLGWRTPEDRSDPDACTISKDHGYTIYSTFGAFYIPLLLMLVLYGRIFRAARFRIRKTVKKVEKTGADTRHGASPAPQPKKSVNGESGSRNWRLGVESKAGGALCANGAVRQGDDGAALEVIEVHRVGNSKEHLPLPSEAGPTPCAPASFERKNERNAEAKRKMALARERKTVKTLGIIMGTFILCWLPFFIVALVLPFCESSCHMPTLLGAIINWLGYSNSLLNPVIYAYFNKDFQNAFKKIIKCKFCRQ

[2] = target: T2, Adrenergic receptor alpha-1 (Homo sapiens, UniProt P35348+P25100+P35368); experiment: Displacement of [3H]-7-methoxyprazosin from alpha1 adrenergic receptor (unknown origin) by competition binding assay
T2 sequence (P35348 whole entry): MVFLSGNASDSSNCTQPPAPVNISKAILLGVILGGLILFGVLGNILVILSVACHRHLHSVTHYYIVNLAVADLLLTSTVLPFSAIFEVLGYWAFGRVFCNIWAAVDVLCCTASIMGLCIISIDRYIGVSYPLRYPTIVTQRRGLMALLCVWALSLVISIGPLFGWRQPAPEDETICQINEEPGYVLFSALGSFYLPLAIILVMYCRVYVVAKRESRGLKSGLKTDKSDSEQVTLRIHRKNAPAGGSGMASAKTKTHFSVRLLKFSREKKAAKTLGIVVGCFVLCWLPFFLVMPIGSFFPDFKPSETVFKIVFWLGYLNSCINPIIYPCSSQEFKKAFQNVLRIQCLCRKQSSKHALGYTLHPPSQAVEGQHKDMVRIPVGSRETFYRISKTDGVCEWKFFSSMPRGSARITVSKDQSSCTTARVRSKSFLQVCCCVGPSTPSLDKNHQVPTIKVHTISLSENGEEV
T2 sequence (P25100 whole entry): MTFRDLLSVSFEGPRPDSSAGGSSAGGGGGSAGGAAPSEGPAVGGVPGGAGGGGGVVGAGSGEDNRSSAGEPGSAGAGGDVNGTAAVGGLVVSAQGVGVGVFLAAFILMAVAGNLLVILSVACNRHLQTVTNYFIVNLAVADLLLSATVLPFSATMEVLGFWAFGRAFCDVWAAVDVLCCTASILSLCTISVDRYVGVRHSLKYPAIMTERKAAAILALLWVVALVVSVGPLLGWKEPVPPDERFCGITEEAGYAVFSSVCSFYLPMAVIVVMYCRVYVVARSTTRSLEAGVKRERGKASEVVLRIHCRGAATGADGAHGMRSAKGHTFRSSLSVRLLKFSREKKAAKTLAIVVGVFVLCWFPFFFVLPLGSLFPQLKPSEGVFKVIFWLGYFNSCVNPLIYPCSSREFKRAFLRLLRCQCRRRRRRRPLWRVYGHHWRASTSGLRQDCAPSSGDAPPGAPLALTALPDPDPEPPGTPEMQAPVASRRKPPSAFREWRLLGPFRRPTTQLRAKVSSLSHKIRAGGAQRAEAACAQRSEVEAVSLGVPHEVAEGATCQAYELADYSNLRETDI
T2 sequence (P35368 whole entry): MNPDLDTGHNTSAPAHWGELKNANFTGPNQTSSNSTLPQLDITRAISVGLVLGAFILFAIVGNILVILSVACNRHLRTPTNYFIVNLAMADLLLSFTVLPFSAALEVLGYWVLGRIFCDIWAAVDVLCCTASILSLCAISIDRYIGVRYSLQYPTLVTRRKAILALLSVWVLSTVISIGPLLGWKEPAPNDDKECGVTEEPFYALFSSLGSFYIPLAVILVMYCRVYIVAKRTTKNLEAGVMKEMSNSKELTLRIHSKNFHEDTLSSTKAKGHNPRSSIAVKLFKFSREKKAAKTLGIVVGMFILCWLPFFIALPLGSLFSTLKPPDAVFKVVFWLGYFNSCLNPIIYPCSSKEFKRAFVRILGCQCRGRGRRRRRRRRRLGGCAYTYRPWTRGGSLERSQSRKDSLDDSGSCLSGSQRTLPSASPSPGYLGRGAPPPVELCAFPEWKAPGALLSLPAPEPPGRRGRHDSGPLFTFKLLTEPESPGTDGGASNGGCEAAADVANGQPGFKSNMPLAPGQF
Method in brief: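 Competition binding against [3H]-7-methoxyprazosin, with phentolamine as the reference compound.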

[3] = target: T3, 5-hydroxytryptamine receptor 1A (Homo sapiens) (UniProt P08908); experiment: Agonist activity at human 5HT1AR expressed in CHO cells assessed as increase in [35S]GTPgammaS binding by liquid scintillation spectrometry relative to untreated control; format: functional, cell-based; conditions: in the assay text read “relative to 5-HT” for “relative to untreated control”
T3 sequence (whole entry): T1 sequence (P08908 whole entry)
Method in brief: (§1)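 CHO-h5-HT1A cell membranes (30 μg) preincubated 5 min at room temperature with set concentrations of ligand in 20 mM HEPES pH 7.4, 3 mM MgCl2, 100 mM NaCl, 3 μM GDP. [35S]GTPγS (0.1 nM) then added, 60 min at room temperature. Stopped by rapid filtration through GF/B filters with three ice-cold 20 mM HEPES pH 7.4 washes. Bound radioactivity counted by liquid scintillation.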

[4] = target: T3, 5-hydroxytryptamine receptor 1A (Homo sapiens); experiment: (§2) Agonist activity at human 5HT1AR expressed in CHO cells assessed as increase in [35S]GTPgammaS binding by liquid scintillation spectrometry; format: functional, cell-based; method in brief: as §1
[5] = target: T1, 5-hydroxytryptamine receptor 1A; experiment: as §2; format: functional, cell-based; method in brief: as §1
[6] = organism: Homo sapiens; experiment: Selectivity index, ratio of Ki for alpha1 adrenergic receptor (unknown origin) to Ki for 5HT1AR (unknown origin)

| Ki [1] [nM] | Ki [2] [nM] | Emax [3] [%] | Activity [4] | EC50 [5] [nM] | Ratio Ki [6] | SMILES |
| --- | --- | --- | --- | --- | --- | --- |
| 28 | 450 |  |  |  |  | Cn1c(=O)cnn(CCCCN2CCN(c3c(Br)cccc3C#N)CC2)c1=O |
| 2.1 | 48 |  |  |  |  | CCOc1ccc2cccc(N3CCN(CCCCn4ncc(=O)n(C)c4=O)CC3)c2c1 |
| 220 | 450 |  |  |  |  | CNc1ccccc1N1CCN(CCCCn2ncc(=O)n(C)c2=O)CC1 |
| 0.2 | > 10000 | 95 | Dose-dependent effect | 0.2 |  | Cn1c(=O)cnn(CCCCN2CCN(c3cccc(F)n3)CC2)c1=O |
| 240 | > 10000 |  |  |  |  | COc1ccc2cccc(N3CCN(CCCCCn4ncc(=O)n(C)c4=O)CC3)c2c1 |
| 68 | > 10000 |  |  |  |  | Cn1c(=O)cnn(CCCCN2CCN(c3ccc(F)cn3)CC2)c1=O |
| 0.66 | 1.8 |  |  |  |  | CCOc1ccccc1N1CCN(CCCCn2ncc(=O)n(C)c2=O)CC1 |
| 1.1 | 262 | 85 | Dose-dependent effect | 0.08 |  | Cn1c(=O)cnn(CCCCN2CCN(c3ccccn3)CC2)c1=O |
| 0.835 | 7.3 |  |  |  |  | Cn1c(=O)cnn(CCCCN2CCN(c3ccccc3C#N)CC2)c1=O |
| 1.7 | > 10000 |  |  |  | > 10000 | Cn1c(=O)cnn(CCCCN2CCN(c3ccccc3O)CC2)c1=O |
| 215 | 380 |  |  |  |  | COc1ccc(N2CCN(CCCCn3ncc(=O)n(C)c3=O)CC2)c(C#N)c1 |
| 1.2 | > 10000 | 80 | Dose-dependent effect | 0.8 |  | Cn1c(=O)cnn(CCCCN2CCN(c3ncccc3F)CC2)c1=O |
| 1.89 | 9.73 |  |  |  |  | Cn1c(=O)cnn(CCCCN2CCN(c3ccccc3F)CC2)c1=O |
| 180 | 350 |  |  |  |  | CN(C)c1ccccc1N1CCN(CCCCn2ncc(=O)n(C)c2=O)CC1 |
| 0.8 | 280 |  |  |  | 42 | Cn1c(=O)cnn(CCCCN2CCN(c3ccccc3OCCCF)CC2)c1=O |
| 0.44 | 24.5 |  |  |  |  | Cn1c(=O)cnn(CCCCN2CCN(c3cccc4ccc(O)cc34)CC2)c1=O |

| Ki [1] [nM] | Ki [2] [nM] | Emax [3] [%] | Activity [4] | EC50 [5] [nM] | Ratio Ki [6] | SMILES |
| --- | --- | --- | --- | --- | --- | --- |
| 190 | > 10000 |  |  |  |  | COc1ccc(N2CCN(CCCCn3ncc(=O)n(C)c3=O)CC2)c(OC)c1 |
| 2.8 | > 10000 |  |  |  |  | Cn1c(=O)cnn(CCCCN2CCN(c3cccc(O)c3)CC2)c1=O |
| 1.4 | > 10000 |  |  |  |  | Cn1c(=O)cnn(CCCCN2CCN(c3cccc(Br)n3)CC2)c1=O |
| 2.5 | 64 | 93 | Dose-dependent effect | 0.3 | 25 | Cn1c(=O)cnn(CCCCN2CCN(c3ccccc3)CC2)c1=O |
| 8 | > 10000 |  |  |  |  | Cn1c(=O)cnn(CCCCN2CCN(c3ccccc3S)CC2)c1=O |
| 250 | > 10000 |  |  |  |  | Cn1c(=O)cnn(CCCN2CCN(c3ccccc3F)CC2)c1=O |
| 414 | > 10000 |  |  |  |  | COc1ccc(N2CCN(CCCCn3ncc(=O)n(C)c3=O)CC2)cc1 |
| 175 | > 10000 |  |  |  |  | COc1ccc2cccc(N3CCN(CCCn4ncc(=O)n(C)c4=O)CC3)c2c1 |
| 180 | > 10000 |  |  |  |  | COc1ccccc1N1CCN(CCCn2ncc(=O)n(C)c2=O)CC1 |
| 4.8 | > 10000 |  |  |  |  | Cn1c(=O)cnn(CCCCN2CCN(c3c(F)cccc3C#N)CC2)c1=O |
| 240 | > 10000 |  |  |  |  | COc1ccccc1N1CCN(CCn2ncc(=O)n(C)c2=O)CC1 |
| 0.46 | 1.8 |  |  |  |  | CSc1ccccc1N1CCN(CCCCn2ncc(=O)n(C)c2=O)CC1 |
| 175 | > 10000 |  |  |  |  | Cn1c(=O)cnn(CCCCN2CCN(c3ncccn3)CC2)c1=O [EPTAPIRONE] |
| 150 | > 10000 |  |  |  |  | COc1ccccc1N1CCN(CCCCCn2ncc(=O)n(C)c2=O)CC1 |
| 350 | > 10000 |  |  |  |  | Cn1c(=O)cnn(CCCN2CCN(c3ccccc3)CC2)c1=O |
|  | 6.75 |  | Dose-dependent effect |  | 45 | COc1ccccc1N1CCN(CCCCn2ncc(=O)n(C)c2=O)CC1 |

| SMILES | Ki [1] [nM] | Ki [2] [nM] | Emax [3] [%] | Activity [4] | EC50 [5] [nM] | Ratio Ki [6] |
| --- | --- | --- | --- | --- | --- | --- |
| Cn1c(=O)cnn(CCCCN2CCN(c3ccc(I)cc3)CC2)c1=O | 58.8 | 103 |  |  |  |  |
